Assay [1] deals with 5-hydroxytryptamine receptor 2A (Homo sapiens) (UniProt P28223). The assay can be described thus: Antagonist activity at human 5-HT2A receptor expressed in HEK293 cells assessed as inhibition of serotonin-induced receptor activation preincubated for 15 mins followed by serotonin addition and measured after 1 hr by TGFalpha shedding assay. In kind it is functional, cell-based. The gist of the method:
(§1)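 HEK293 cells were co-transfected with the receptor construct and alkaline phosphatase-tagged TGFα, then seeded in HBSS. Cells were pretreated 15 min with compound (0.1 nM–30 µM final), then given serotonin at final 1 µM (5-HT2A) or 0.1 µM (5-HT2B, 5-HT2C) for 1 h at 37 °C. Kb came from IC50 via the modified Gaddum equation.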

Assay [2] concerns the target 5-hydroxytryptamine receptor 2B (Homo sapiens) (UniProt P41595). The assay can be described thus: Antagonist activity at human 5-HT2B receptor expressed in HEK293 cells assessed as inhibition of serotonin-induced receptor activation preincubated for 15 mins followed by serotonin addition and measured after 1 hr by TGFalpha shedding assay. In kind it is functional, cell-based. The procedure, abridged:
as §1

For assay [3], the target named is T1, 5-hydroxytryptamine receptor 2C (Homo sapiens) (UniProt P28335).
T1 sequence (whole entry): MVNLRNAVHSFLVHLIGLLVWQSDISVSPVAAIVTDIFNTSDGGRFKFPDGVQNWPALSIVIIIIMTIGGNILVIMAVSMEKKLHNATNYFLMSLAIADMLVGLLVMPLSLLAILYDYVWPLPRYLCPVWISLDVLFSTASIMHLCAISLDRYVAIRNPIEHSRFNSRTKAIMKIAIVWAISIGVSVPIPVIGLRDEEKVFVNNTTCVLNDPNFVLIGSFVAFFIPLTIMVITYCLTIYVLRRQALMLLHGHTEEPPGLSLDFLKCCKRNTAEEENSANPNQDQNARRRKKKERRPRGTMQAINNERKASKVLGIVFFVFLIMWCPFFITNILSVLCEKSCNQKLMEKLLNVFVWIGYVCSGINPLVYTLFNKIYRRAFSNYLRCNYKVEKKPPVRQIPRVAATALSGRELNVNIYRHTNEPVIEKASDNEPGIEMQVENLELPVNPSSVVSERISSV
The assay can be described thus: Antagonist activity at human 5-HT2C receptor expressed in HEK293 cells assessed as inhibition of serotonin-induced receptor activation preincubated for 15 mins followed by serotonin addition and measured after 1 hr by TGFalpha shedding assay. In kind it is functional, cell-based. The gist of the method:
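HEK293 cells were co-transfected with the receptor construct and alkaline phosphatase-tagged TGFα, then seeded in HBSS. Cells were pretreated 15 min with compound (0.1 nM–30 µM final), then given serotonin at final 1 µM (5-HT2A) or 0.1 µM (5-HT2B, 5-HT2C) for 1 h at 37 °C. Readout was supernatant/total AP activity (p-nitrophenol, 405 nm), normalised to maximal agonist response, in triplicate. Kb came from IC50 via the modified Gaddum equation.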

The species named for assay [4] is Homo sapiens. Description: Selectivity ratio of Kb for human 5-HT2B receptor to Kb for human 5-HT2A receptor. The gist of the method: (§2)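 Ratio of the Kb at receptor Y to the Kb at receptor X. Each Kb came from TGFα-shedding antagonist curves in transfected HEK293 cells, converted from IC50 with the modified Gaddum equation IC50/([A]/EC50 − 1).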
Assay [5] concerns the target Serotonin 2 receptors; 5-HT2a & 5-HT2c (Homo sapiens) (UniProt P28223+P28335). The assay can be described thus: Selectivity ratio of Kb for human 5-HT2C receptor to Kb for human 5-HT2A receptor. The procedure, abridged:
as §2

The species named for assay [6] is Homo sapiens. Description: Selectivity ratio of Kb for human 5-HT2B receptor to Kb for human 5-HT2C receptor. The procedure, abridged: as §2
The species named for assay [7] is Homo sapiens. Description: Selectivity ratio of Kb for human adrenergic alpha1B receptor to Kb for human adrenergic alpha1A receptor. The procedure, abridged: as §2
The species named for assay [8] is Homo sapiens. The assay can be described thus: Selectivity ratio of Kb for human adrenergic alpha1D receptor to Kb for human adrenergic alpha1A receptor. The procedure, abridged:
as §2

For assay [9], the species on record is Homo sapiens. The assay can be described thus: Selectivity ratio of Kb for human adrenergic alpha1D receptor to Kb for human adrenergic alpha1B receptor. The gist of the method:
as §2

The species entered for assay [10] is Homo sapiens. The assay can be described thus: Selectivity ratio of Kb for human adrenergic alpha1A receptor to Kb for human 5-HT2A receptor. The gist of the method: as §2
Assay [11] has as its target T2, Alpha-1A adrenergic receptor (Homo sapiens) (UniProt P35348).
T2 sequence (whole entry): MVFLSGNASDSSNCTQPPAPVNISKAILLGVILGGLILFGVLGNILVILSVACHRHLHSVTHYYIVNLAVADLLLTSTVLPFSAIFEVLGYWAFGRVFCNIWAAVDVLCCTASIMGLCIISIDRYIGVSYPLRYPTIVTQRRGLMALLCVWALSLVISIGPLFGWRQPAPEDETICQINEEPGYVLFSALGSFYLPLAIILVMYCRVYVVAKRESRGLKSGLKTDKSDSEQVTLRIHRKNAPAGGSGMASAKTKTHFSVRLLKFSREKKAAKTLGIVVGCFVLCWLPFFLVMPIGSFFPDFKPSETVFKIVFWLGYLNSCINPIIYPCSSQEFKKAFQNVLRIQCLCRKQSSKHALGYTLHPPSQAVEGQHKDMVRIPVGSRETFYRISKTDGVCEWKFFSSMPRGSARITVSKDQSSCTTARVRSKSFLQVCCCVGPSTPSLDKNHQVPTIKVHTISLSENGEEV
Description: Antagonist activity at human adrenergic alpha1A receptor expressed in HEK293 cells assessed as inhibition of noradrenaline-induced receptor activation preincubated for 15 mins followed by noradrenaline addition and measured after 1 hr by TGFalpha shedding assay.

The target in assay [12] is T3, Alpha-1B adrenergic receptor (Homo sapiens) (UniProt P35368).
T3 sequence (whole entry): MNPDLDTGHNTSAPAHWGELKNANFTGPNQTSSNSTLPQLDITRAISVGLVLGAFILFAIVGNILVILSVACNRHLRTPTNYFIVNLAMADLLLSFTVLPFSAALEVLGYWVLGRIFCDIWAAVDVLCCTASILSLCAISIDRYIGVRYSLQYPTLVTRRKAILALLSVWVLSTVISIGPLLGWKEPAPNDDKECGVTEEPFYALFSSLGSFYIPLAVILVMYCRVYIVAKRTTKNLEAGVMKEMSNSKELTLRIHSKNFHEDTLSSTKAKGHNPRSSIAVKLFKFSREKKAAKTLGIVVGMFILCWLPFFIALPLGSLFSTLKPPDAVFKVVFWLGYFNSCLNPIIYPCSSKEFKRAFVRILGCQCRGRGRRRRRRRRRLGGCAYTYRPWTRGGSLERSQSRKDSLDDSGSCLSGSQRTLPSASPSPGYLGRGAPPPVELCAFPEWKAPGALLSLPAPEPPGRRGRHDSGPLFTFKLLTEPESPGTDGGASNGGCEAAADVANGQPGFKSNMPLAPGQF
The assay can be described thus: Antagonist activity at human adrenergic alpha1B receptor expressed in HEK293 cells assessed as inhibition of noradrenaline-induced receptor activation preincubated for 15 mins followed by noradrenaline addition and measured after 1 hr by TGFalpha shedding assay.

Assay [13] concerns the target T4, Alpha-1D adrenergic receptor (Homo sapiens) (UniProt P25100).
T4 sequence (whole entry): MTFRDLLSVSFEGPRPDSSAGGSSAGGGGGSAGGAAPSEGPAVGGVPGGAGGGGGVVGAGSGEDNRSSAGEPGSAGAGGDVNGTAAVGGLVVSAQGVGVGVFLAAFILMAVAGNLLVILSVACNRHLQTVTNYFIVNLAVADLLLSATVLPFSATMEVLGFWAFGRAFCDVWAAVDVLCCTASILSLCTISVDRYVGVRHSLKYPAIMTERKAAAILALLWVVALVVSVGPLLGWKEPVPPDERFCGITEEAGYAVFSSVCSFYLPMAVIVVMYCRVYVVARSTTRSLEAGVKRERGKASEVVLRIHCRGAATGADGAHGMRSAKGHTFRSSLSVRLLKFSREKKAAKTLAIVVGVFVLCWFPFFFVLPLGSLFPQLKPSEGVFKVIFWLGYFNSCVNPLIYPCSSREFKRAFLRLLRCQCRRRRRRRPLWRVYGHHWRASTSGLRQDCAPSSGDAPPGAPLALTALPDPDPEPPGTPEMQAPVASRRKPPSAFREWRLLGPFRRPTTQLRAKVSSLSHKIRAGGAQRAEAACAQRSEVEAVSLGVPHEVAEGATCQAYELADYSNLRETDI
The assay can be described thus: Antagonist activity at human adrenergic alpha1D receptor expressed in HEK293 cells assessed as inhibition of noradrenaline-induced receptor activation preincubated for 15 mins followed by noradrenaline addition and measured after 1 hr by TGFalpha shedding assay.

Assay [14] is filed under the species Homo sapiens. Description: Selectivity ratio of Kb for human adrenergic alpha1B receptor to Kb for human 5-HT2A receptor. The procedure, abridged: as §2
The species named for assay [15] is Homo sapiens. Description: Selectivity ratio of Kb for human adrenergic alpha1D receptor to Kb for human 5-HT2A receptor. The gist of the method: as §2
The species named for assay [16] is Homo sapiens. Description: Selectivity ratio of Kb for human adrenergic alpha1A receptor to Kb for human 5-HT2C receptor. The gist of the method: as §2
The species entered for assay [17] is Homo sapiens. The assay can be described thus: Selectivity ratio of Kb for human adrenergic alpha1B receptor to Kb for human 5-HT2C receptor. The procedure, abridged:
as §2

The species named for assay [18] is Homo sapiens. The assay can be described thus: Selectivity ratio of Kb for human adrenergic alpha1D receptor to Kb for human 5-HT2C receptor. The gist of the method: as §2
Assay [19] addresses T5, Alpha-1A adrenergic receptor (Homo sapiens, UniProt P35348).
T5 sequence (P35348 whole entry): T2 sequence (whole entry)
The assay can be described thus: Displacement of [125I]-HEAT from human adrenergic alpha1A receptor expressed in rat-1 cells. In kind it is cell-based. On the technique in general: Displacement assays read how much labelled ligand stays bound in the presence of the test substance.

Assay [20] concerns the target T6, Alpha-1B adrenergic receptor (Homo sapiens, UniProt P35368).
T6 sequence (P35368 whole entry): T3 sequence (whole entry)
Description: Displacement of [125I]-HEAT from human adrenergic alpha1B receptor expressed in rat-1 cells. The class given is cell-based.

The target in assay [21] is T7, Alpha-1D adrenergic receptor (Homo sapiens, UniProt P25100).
T7 sequence (P25100 whole entry): T4 sequence (whole entry)
The assay can be described thus: Displacement of [125I]-HEAT from human adrenergic alpha1D receptor expressed in rat-1 cells. The class given is cell-based.

This note sets out measurements from ChEMBL document CHEMBL4257488, “Synthesis and evaluation of nuciferine and roemerine enantiomers as 5-HT2 and α1 receptor antagonists” (Medchemcomm, 2018).

Chain of 5-hydroxytryptamine receptor 2A (Homo sapiens) (P28223 whole entry): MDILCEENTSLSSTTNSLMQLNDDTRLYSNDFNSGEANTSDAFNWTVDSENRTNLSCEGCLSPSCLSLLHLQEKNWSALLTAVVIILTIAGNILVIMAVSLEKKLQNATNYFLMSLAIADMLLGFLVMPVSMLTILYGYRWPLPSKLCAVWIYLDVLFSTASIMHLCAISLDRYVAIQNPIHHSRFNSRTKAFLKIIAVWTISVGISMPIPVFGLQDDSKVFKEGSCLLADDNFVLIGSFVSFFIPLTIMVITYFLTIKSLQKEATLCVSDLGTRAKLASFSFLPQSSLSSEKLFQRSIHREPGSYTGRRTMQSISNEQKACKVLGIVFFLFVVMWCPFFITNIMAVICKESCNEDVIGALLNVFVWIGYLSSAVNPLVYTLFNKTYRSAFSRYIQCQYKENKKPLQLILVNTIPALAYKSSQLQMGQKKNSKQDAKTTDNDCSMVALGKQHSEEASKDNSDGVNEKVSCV
Chain of Serotonin 2 receptors; 5-HT2a & 5-HT2c (Homo sapiens) (P28223 whole entry, looked up, one chain of several): as the sequence (P28223 whole entry) above
Chain of 5-hydroxytryptamine receptor 2B (Homo sapiens) (P41595 whole entry): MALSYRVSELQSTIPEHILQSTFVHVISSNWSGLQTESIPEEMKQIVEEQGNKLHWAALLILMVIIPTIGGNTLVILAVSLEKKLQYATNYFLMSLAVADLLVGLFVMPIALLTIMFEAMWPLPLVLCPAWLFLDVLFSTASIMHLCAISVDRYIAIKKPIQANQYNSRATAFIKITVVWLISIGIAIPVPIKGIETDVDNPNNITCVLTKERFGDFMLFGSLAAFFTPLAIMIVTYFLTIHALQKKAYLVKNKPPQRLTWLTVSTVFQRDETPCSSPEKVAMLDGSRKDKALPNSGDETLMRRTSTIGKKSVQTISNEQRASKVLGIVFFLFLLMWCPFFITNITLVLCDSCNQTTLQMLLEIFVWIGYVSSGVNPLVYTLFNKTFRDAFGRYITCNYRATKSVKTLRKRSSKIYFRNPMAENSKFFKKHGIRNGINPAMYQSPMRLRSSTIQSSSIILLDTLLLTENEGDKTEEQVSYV

`COc1cc2c3c(c1OC)-c1ccccc1C[C@H]3N(C)CC2`: the Kb in [1] amounted to 65.3 nM; in assay [2], 31 nM; in [3] it was 36.4 nM; in assay [11] it was 37.8 nM; in [12], 60.6 nM; in [13] it was 165 nM. Moreover, the pKb in assay [1] was 7.18 to 7.26; in assay [2], 7.51; in assay [3], 7.44; in assay [11] it was 7.31 to 7.42; in assay [12], 7.22; in [13] it was 6.78. Besides, the Selectivity ratio is 0.5 in [4]; 0.6 in assay [5]; 1 in assay [6]; 2 in assay [7]; 4 in [8]; 3 in assay [9]. For the same molecule, in [10], the Selectivity ratio is 1.
Turning to `CN1CCc2cc3c(c4c2[C@H]1Cc1ccccc1-4)OCO3`, the Kb in assay [1] was found to be 10.8 nM; in [2], 84 nM; in [3], 15.1 nM; in [11], 338 nM; in assay [12], 266 nM; in assay [13], 46 nM. The pKb was 7.88 to 7.97 in [1]; 7.08 in [2]; 7.82 in assay [3]; 6.38 to 6.47 in [11]; 6.57 in assay [12]; 7.34 in assay [13]. Moreover, the Selectivity ratio is 8 in [4]; 1 in assay [5]; 6 in assay [6]; 0.8 in [7]; 0.1 in [8]; 0.2 in [9]. Moreover, the Selectivity ratio in [10] was 32; in assay [14], 18 to 32; in assay [15] it was 3 to 4; in [16] it was 18 to 32; in assay [17] it was 18 to 32; in assay [18], 3 to 4. Also, the inhibitory constant (Ki) was 251 nM in [19], 3160 nM in assay [20] and 631 nM in assay [21].
For the molecule `CN1CCc2cc3c(c4c2[C@@H]1Cc1ccccc1-4)OCO3`, the Kb in assay [1] amounted to 42.9 nM; in assay [2], 92.7 nM; in assay [3], 76.9 nM; in [11], 86 nM; in [12] it was 154 nM; in assay [13] it was 92.2 nM. The pKb in assay [1] is 7.06 to 7.37; in [2], 7.03; in assay [3] it was 7.12; in assay [11], 6.62 to 7.07; in [12], 6.81; in assay [13], 7.04. The Selectivity ratio in [4] is 2; in [5], 2; in assay [6], 1; in assay [7], 2; in assay [8], 1; in [9], 0.6. In addition, in assay [10], the Selectivity ratio came to 3.
Consider `COc1cc2c3c(c1OC)-c1ccccc1C[C@@H]3N(C)CC2`, for which the Kb in assay [1] turned out to be 84.3 nM; in assay [2], 41.7 nM; in assay [3], 30.9 nM; in [11], 67.1 nM; in assay [12] it was 316 nM; in [13] it was 116 nM. For the same molecule, the pKb in assay [1] is 6.85 to 7.07; in assay [2], 7.38; in [3], 7.51; in assay [11], 6.91 to 7.17; in assay [12] it was 6.5; in assay [13] it was 6.94. For the same molecule, the Selectivity ratio was 0.5 in assay [4]; 0.4 in assay [5]; 1 in assay [6]; 5 in [7]; 2 in assay [8]; 0.4 in [9]. Besides, in assay [10], the Selectivity ratio is 1.

In general, Kb refers to the affinity of an antagonist, worked out from how it opposes an agonist. Usually pKb stands for the negative decadic logarithm of the Kb, by convention in mol/L. Usually Ki stands for the dissociation constant of the complex between target and ligand, obtained from inhibition or displacement. Lower therefore signals a stronger hold on the target.
